The subject of data set [1] is Streptococcus pneumoniae. The data set can be described thus: Antibacterial activity against fluoroquinolone resistance Streptococcus pneumoniae SP3765. In kind it is functional.
Another data set deals with hERG (KCNH2) (Homo sapiens, UniProt Q12809). Description: Displacement of [3H]dofetilide from human ERG at 300 uM. The conditions noted are these: probe [3H]dofetilide. In outline:
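Radioligand filter-binding assay measuring displacement of [3H]-dofetilide from the hERG channel, run as in a patent protocol.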

The nature of data set [2]: Volume of distribution in rat at 1 mg/kg, iv. The conditions noted are these: in vivo, read-out: Vdss. The format is ADME, organism-based. The arrangement: dose 1 mg/kg, route intravenous.
The subject of data set [3] is Streptococcus pneumoniae. The data set can be described thus: Antibacterial activity against Streptococcus pneumoniae SV1. The format is functional.
The test system of a further data set is Haemophilus influenzae. The data set can be described thus: Antibacterial activity against Haemophilus influenzae HI3542. In kind it is functional. The conditions noted are these: HI-3542.
In a further data set the test system is Rattus norvegicus. The data set can be described thus: AUC in rat at 1 mg/kg, iv. The format is ADME, organism-based, Plasma. The arrangement: dose 1 mg/kg, route intravenous. Particulars: in vivo.
The nature of data set [4]: Cmax in rat at 5 mg/kg, po. In kind it is ADME, organism-based. The arrangement: dose 5 mg/kg, route oral. Particulars: in vivo.
In data set [5] the target is Voltage-gated inwardly rectifying potassium channel KCNH2 (Homo sapiens, UniProt Q12809). Description: Displacement of [3H]dofetilide from human ERG by fliter binding assay.
Chain of Voltage-gated inwardly rectifying potassium channel KCNH2 (Q12809 whole entry): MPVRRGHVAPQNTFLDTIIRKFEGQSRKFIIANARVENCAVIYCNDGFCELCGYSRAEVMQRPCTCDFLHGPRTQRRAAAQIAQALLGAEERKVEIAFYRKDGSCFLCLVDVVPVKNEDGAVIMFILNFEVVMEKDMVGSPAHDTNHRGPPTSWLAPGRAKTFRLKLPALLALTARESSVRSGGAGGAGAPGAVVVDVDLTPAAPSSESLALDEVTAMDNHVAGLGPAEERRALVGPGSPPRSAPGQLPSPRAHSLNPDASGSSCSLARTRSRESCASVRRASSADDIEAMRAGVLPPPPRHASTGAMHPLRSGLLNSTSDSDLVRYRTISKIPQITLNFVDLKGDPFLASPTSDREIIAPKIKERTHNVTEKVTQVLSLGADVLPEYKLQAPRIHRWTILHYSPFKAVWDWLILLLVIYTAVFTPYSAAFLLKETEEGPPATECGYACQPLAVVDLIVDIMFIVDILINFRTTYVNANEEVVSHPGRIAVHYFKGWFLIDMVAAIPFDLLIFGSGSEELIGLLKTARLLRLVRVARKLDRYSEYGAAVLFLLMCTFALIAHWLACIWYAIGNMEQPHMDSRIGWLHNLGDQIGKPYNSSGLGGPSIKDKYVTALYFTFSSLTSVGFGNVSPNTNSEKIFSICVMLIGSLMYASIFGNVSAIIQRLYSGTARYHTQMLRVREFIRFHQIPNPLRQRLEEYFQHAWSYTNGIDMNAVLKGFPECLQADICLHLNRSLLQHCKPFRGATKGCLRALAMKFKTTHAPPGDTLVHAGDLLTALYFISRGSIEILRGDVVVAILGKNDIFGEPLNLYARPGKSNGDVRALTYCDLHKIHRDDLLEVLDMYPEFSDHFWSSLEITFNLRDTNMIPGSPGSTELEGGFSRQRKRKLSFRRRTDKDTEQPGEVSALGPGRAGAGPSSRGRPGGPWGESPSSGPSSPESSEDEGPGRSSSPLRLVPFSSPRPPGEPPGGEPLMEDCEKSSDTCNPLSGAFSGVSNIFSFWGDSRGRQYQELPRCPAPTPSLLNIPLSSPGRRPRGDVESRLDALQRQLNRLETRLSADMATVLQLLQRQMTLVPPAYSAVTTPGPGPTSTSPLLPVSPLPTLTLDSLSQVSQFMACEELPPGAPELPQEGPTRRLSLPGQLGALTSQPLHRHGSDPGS
Data set [6] in a line: Half life in rat at 1 mg/kg, iv. In kind it is ADME, organism-based. The arrangement: dose 1 mg/kg, route intravenous. The conditions noted are these: in vivo.
Data set [7] is described as follows: Bioavailability in rat at 5 mg/kg, po. The format is ADME, organism-based. The conditions noted are these: in vivo.
In data set [8] the test system is Staphylococcus aureus. Description: Antibacterial activity against Staphylococcus aureus UC76. The format is functional.
For data set [9], the system named is Staphylococcus aureus. The data set can be described thus: Antibacterial activity against Staphylococcus aureus SA2552. The format is functional.
Data set [10] can be described thus: Clearance in rat at 1 mg/kg, iv. In kind it is ADME, organism-based. The arrangement: dose 1 mg/kg, route intravenous. The conditions noted are these: in vivo.
A further data set deals with Moraxella catarrhalis. Description: Antibacterial activity against Moraxella catarrhalis BC-3531. The format is functional.

Structures are written as SMILES. In brackets after ≈: the same amount, converted by molar mass. A value given as a limit tells only on which side of the number the result lay.

From ChEMBL document CHEMBL1144619, “The synthesis and biological evaluation of novel series of nitrile-containing fluoroquinolones as antibacterial agents” (Bioorg Med Chem Lett, 2007) come the findings set out here.

Chain of hERG (KCNH2) (Q12809 whole entry): as above

As for `COc1c(N2CC[C@@H]([C@@H](N)CC#N)C2)ccc2c(=O)c(C(=O)O)cn(C3CC3)c12`, the MIC with Streptococcus pneumoniae [1] was determined as 0.5 µg/mL (≈ 1.26 µM); in the data set with Streptococcus pneumoniae [3] it was 0.03 µg/mL (≈ 0.0757 µM); against Haemophilus influenzae it was 0.06 µg/mL (≈ 0.151 µM); against Staphylococcus aureus [8], 0.008 µg/mL (≈ 0.0202 µM); against Staphylococcus aureus [9], 0.06 µg/mL (≈ 0.151 µM); against Moraxella catarrhalis it was 0.125 µg/mL (≈ 0.315 µM). The inhibition at 300 µM on hERG (KCNH2) was 30%. For the same compound, in [2], the Vd worked out at 0.5 L/kg. Also, in the data set on Rattus norvegicus, the AUC was 5.2 ug/hr.ml. The Cmax in data set [4] was 1400 ng/mL. Further, the Ki in data set [5] is greater than 150 µM. In [6], the half-life was 1.8 h. This compound showed a bioavailability in [7] of 22%. The compound also had a clearance in data set [10] of 16 mL/min/kg.
